One block for each compound: values may come before it. Calls of active or inactive are those of the source. No cut-off for these calls is given here.
Key:
[1] = biological target: T1, Amyloid-beta precursor protein (Homo sapiens, UniProt P05067); experiment: Inhibition of amyloid beta42 aggregation assessed as reduction in fluorescence measured immediately post-compound addition by thioflavin T-based fluorometry
In short: (§1)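 Aβ42 at 25 μM was incubated with a range of compound concentrations in triplicate at 37°C with shaking for four days, read at t=0 and t=4 d. Compound was taken from a 10 mM DMSO stock diluted in PBS. Aliquots were added to 25 μM ThT in 50 mM glycine, pH 8, for 5 min, then read at ex 446/em 490 nm. IC50 was taken from % fluorescence of untreated control.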

[2] = Drug degradation in aqueous buffer assessed as N-(2-amino-4-methylphenyl)-4-chlorobenzenesulfonamide formation up to 24 hrs by LC-MS analysis at pH 7.4; assay type: physicochemical; conditions: pH 7.4, 24 h
[3] = biological target: T1, Amyloid-beta precursor protein; experiment: Inhibition of amyloid beta42 aggregation assessed as reduction in fluorescence after 4 days by thioflavin T-based fluorometry; in short: as §1
[4] = biological target: T1, Amyloid-beta precursor protein; experiment: Inhibition of amyloid beta42 aggregation assessed as inhibition of fibril formation at 25 uM after 5 days by circular dichroism
In short: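 Circular dichroism: 25 μM Aβ42 alone or mixed 1:1 with 25 μM compound, incubated at 37°C with orbital shaking at 200 rpm. Spectra taken every 24 h for 5 days at 37°C in a 1-mm cell, 190–260 nm, 0.2-nm resolution, 1-nm bandwidth, background-subtracted and averaged. Compound dissolved to 10 mM in NaOH, then diluted in PBS.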

[5] = Inhibition of amyloid beta42 assessed as decrease in mature fibril formation at 25 uM after 4 days by […] electron microscopy
In short: (§2)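 Negative-stain TEM: 25 μM Aβ42 alone or with 25 μM compound (1:1), incubated four days at 37°C. Aliquots spotted 2 min on glow-discharged carbon-coated Formvar grids and stained with 1% uranyl acetate.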

[6] = Inhibition of amyloid beta42 assessed as increase in amorphous aggregates at 25 uM after 4 days by […] electron microscopy; in short: as §2
[7] = system: PC-12; experiment: Cytotoxicity against rat PC12 cells assessed as reduction in cell viability at 50 uM after 48 hrs by MTT assay; assay type: cell-based; conditions: pc-12, 48 h
[8] = Drug degradation in aqueous buffer assessed as 3,5-dichloro-2-hydroxybenzaldehyde formation up to 24 hrs by LC-MS analysis at pH 7.4; assay type: physicochemical; conditions: pH 7.4, 24 h
[9] = Drug degradation in aqueous buffer assessed as N-(2-amino-4-methylphenyl)benzo[b]oxirene-3-sulfonamide formation up to 24 hrs by LC-MS analysis at pH 7.4; assay type: physicochemical; conditions: pH 7.4, 24 h
[10] = Drug degradation in aqueous buffer assessed as (E)-N-(2-(3,5-dichloro-2-hydroxybenzylideneamino)-4-methylphenyl)benzo[b]oxirene-3-sulfonamide formation up to 24 hrs by LC-MS analysis at pH 7.4; assay type: physicochemical; conditions: pH 7.4, 24 h

T1 sequence (P05067 whole entry): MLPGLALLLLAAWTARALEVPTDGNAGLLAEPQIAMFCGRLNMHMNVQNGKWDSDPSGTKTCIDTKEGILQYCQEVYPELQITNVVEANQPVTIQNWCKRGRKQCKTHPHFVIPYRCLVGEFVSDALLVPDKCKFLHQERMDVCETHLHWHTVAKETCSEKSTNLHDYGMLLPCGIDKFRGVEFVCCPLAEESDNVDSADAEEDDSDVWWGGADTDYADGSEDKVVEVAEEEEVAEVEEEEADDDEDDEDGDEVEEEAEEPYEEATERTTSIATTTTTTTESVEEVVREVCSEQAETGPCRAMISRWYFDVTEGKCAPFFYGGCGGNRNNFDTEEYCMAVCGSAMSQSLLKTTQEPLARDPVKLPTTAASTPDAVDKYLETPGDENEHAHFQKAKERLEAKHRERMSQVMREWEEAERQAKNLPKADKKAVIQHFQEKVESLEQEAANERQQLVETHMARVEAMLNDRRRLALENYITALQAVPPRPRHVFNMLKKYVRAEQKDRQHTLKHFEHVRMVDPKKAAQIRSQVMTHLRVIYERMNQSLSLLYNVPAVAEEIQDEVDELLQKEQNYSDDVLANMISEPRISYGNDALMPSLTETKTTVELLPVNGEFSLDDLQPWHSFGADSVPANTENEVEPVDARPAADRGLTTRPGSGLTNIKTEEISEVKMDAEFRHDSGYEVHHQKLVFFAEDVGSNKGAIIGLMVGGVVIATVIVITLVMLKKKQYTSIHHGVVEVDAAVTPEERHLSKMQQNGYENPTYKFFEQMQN

IC50 [1]: 30 µM
Drug degradation [2]: Active
IC50 [3]: 23 µM
inhibition [3]: Dose-dependent effect
SMILES: Cc1ccc(NS(=O)(=O)c2ccc(Cl)cc2)c(N)c1

IC50 [1]: 62 µM
inhibition [4]: Active
inhibition [5]: Active
inhibition [6]: Active
IC50 [3]: 13 µM
inhibition [3]: Dose-dependent effect
SMILES: Cc1ccc(NS(=O)(=O)c2ccc(Cl)cc2)c(/N=C/c2cc(Cl)cc(Cl)c2O)c1
Activity [7]: 40%

Drug degradation [8]: Active
inhibition [3]: inactive
SMILES: O=Cc1cc(Cl)cc(Cl)c1O

Drug degradation [9]: Active
SMILES: Cc1ccc(NS(=O)(=O)c2ccc3c(c2)O3)c(N)c1

Drug degradation [10]: Active
SMILES: Cc1ccc(NS(=O)(=O)c2ccc3c(c2)O3)c(/N=C/c2cc(Cl)cc(Cl)c2O)c1

From ChEMBL document CHEMBL2062413, “Design of β-amyloid aggregation inhibitors from a predicted structural motif” (J Med Chem, 2012)
